This is an account of results in ChEMBL document CHEMBL4000144, “Novel amide and sulphonamide derivatives of 6-(piperazin-1-yl)phenanthridine as potent Mycobacterium tuberculosis H37Rv inhibitors” (Eur J Med Chem, 2015).

Data set [1] has as its system Mycobacterium tuberculosis. The data set can be described thus: Antimycobacterial activity against Mycobacterium tuberculosis H37Rv ATCC 27294 after 5 days by microplate alamar blue assay. The class given is functional. As to conditions: H37Rv ATCC 27294, 120 h. The method, boiled down:
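MTB H37Rv (ATCC 27294) in 7H9GC broth, 2-fold serial dilutions from 50 to 0.78 µg/mL. Controls were medium only, inoculum only, and inoculum with 3-5% DMSO. Incubated at 37°C for 5 days. Then 1:1 10× Alamar Blue/10% Tween 80 was added and plates read after a further 24 h at 37°C. Blue scored as no growth, pink as growth.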
(The colour change of resazurin is a common sign of viable cells or microbes.)

A short description of data set [2]: Selectivity index, ratio of IC50 for mouse RAW264.7 cells to MIC for Mycobacterium tuberculosis H37Rv ATCC 27294. In kind it is toxicity. The settings on record: read-out: Selectivity Index.
A short description of data set [3]: Cytotoxicity against mouse RAW264.7 cells assessed as inhibition of cell viability at 50 ug/ml after 72 hrs by Cell Titer 96 non-radioactive cell proliferation assay. The class given is cell-based. In a few lines: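 Mouse macrophage RAW264.7 cells exposed to compound at 50 µg/mL for 72 h. Viability was then measured by the MTT-type Cell Titer 96 non-radioactive proliferation assay.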

The subject of the next data set is RAW264.7. The data set can be described thus: Cytotoxicity against mouse RAW264.7 cells assessed as inhibition of cell viability after 72 hrs by Cell Titer 96 non-radioactive cell proliferation assay. As to conditions: RAW264.7, 72 h. The class given is cell-based. The method, boiled down:
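MTT-type Cell Titer 96 non-radioactive proliferation assay on mouse macrophage RAW264.7 cells. Viability was read after 72 h of exposure. IC50 values are given as approximate.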

SMILES strings stand for the structures. Values after ≈ are worked out from the molar mass of the structure shown.

Take `O=C(Cc1c[nH]c2ccccc12)N1CCN(c2nc3ccccc3c3ccccc23)CC1`: the MIC99 – broadly, the lowest concentration that inhibits either 99% of growth or 99% of the strains tested, depending on the study – in data set [1] was 25 µg/mL (≈ 59.5 µM).

`Nc1ccccc1C(=O)N1CCN(c2nc3ccccc3c3ccccc23)CC1` gave an MIC99 in data set [1] of more than 50 µg/mL.

In data set [1], `O=C(c1cc([N+](=O)[O-])cc([N+](=O)[O-])c1)N1CCN(c2nc3ccccc3c3ccccc23)CC1` had an MIC99 of 25 µg/mL (≈ 54.7 µM).

Take `O=C(c1cccs1)N1CCN(c2nc3ccccc3c3ccccc23)CC1`: in data set [1], the MIC99 came to 50 µg/mL (≈ 134 µM).

For `NC(=O)c1cnccn1` [PYRAZINAMIDE], the MIC99 in data set [1] is 6.25 µg/mL (≈ 50.8 µM).

In the case of `O=C(c1ccc([N+](=O)[O-])cc1)N1CCN(c2nc3ccccc3c3ccccc23)CC1`, the MIC99 in data set [1] came to 50 µg/mL (≈ 121 µM).

As to `Cc1cc(S(=O)(=O)N2CCN(c3nc4ccccc4c4ccccc34)CC2)c(C)cc1Cl`, the selectivity ratio in data set [2] is 11.5. The MIC99 in data set [1] came out at 6.25 µg/mL (≈ 13.4 µM). The inhibition (as a rule, the relative decrease from the control value, in per cent) at 72 h, 50 ug/ml in data set [3] is 34.6%. Besides, in the data set with RAW264.7, the IC50 – broadly, the point on the concentration scale where inhibition reaches its midpoint – was determined as 72.2 µg/mL (≈ 155 µM).

`N#CCC(=O)N1CCN(c2nc3ccccc3c3ccccc23)CC1` returned an MIC99 in data set [1] of 25 µg/mL (≈ 75.7 µM).

In the case of `O=S(=O)(c1ccc(F)cc1)N1CCN(c2nc3ccccc3c3ccccc23)CC1`, in data set [2], the selectivity ratio came to 12.2. Moreover, the MIC99 in data set [1] is 6.25 µg/mL (≈ 14.8 µM). Besides, in data set [3], the inhibition at 72 h, 50 ug/ml was determined as 32.8%. In addition, the IC50 in the data set with RAW264.7 worked out at 76.3 µg/mL (≈ 181 µM).

In turn, `CO[C@H]1/C=C/O[C@@]2(C)Oc3c(C)c(O)c4c(O)c(c(/C=N/N5CCN(C)CC5)c(O)c4c3C2=O)NC(=O)/C(C)=C\C=C\[C@H](C)[C@H](O)[C@@H](C)[C@@H](O)[C@@H](C)[C@H](OC(C)=O)[C@@H]1C` [RIFAMPIN] returned an MIC99 in data set [1] of 0.2 µg/mL (≈ 0.243 µM).

On to `O=C(c1ccccn1)N1CCN(c2nc3ccccc3c3ccccc23)CC1`, for which the selectivity ratio in data set [2] amounted to 19. This molecule also returned an MIC99 in data set [1] of 3.13 µg/mL (≈ 8.5 µM). Further, in data set [3], the inhibition at 72 h, 50 ug/ml is 42.2%. In addition, the IC50 in the data set with RAW264.7 is 59.3 µg/mL (≈ 161 µM).

Take `O=S(=O)(c1ccccc1)N1CCN(c2nc3ccccc3c3ccccc23)CC1`: the selectivity ratio in data set [2] is 13. The MIC99 in data set [1] was found to be 6.25 µg/mL (≈ 15.5 µM). In addition, the inhibition at 72 h, 50 ug/ml in data set [3] was determined as 30.7%. In addition, in the data set with RAW264.7, the IC50 stood at 81.4 µg/mL (≈ 202 µM).

As to `O=S(=O)(c1ccc(C(F)(F)F)cc1)N1CCN(c2nc3ccccc3c3ccccc23)CC1`, the MIC99 in data set [1] amounted to 25 µg/mL (≈ 53 µM).

Take `O=C(/C=C/c1ccccc1)N1CCN(c2nc3ccccc3c3ccccc23)CC1`: the selectivity ratio in data set [2] was found to be 9.04. The MIC99 in data set [1] was found to be 12.5 µg/mL (≈ 31.8 µM). Further, the inhibition at 72 h, 50 ug/ml in data set [3] was 22.1%. In addition, in the data set with RAW264.7, the IC50 was found to be 113 µg/mL (≈ 287 µM).

Molecule `O=[N+]([O-])c1ccc(S(=O)(=O)N2CCN(c3nc4ccccc4c4ccccc34)CC2)cc1` had an MIC99 in data set [1] of 50 µg/mL (≈ 111 µM).

For `O=C(O)c1cccc(C(=O)N2CCN(c3nc4ccccc4c4ccccc34)CC2)n1`, the selectivity ratio in data set [2] stood at 30.2. For the same molecule, the MIC99 in data set [1] turned out to be 3.13 µg/mL (≈ 7.59 µM). The inhibition at 72 h, 50 ug/ml in data set [3] came to 26.5%. The half-inhibitory concentration (IC50) with RAW264.7 was 94.3 µg/mL (≈ 229 µM).

Turning to `O=C(c1ccc(Cl)cc1)N1CCN(c2nc3ccccc3c3ccccc23)CC1`, the selectivity ratio in data set [2] amounted to 7.54. The MIC99 in data set [1] came out at 12.5 µg/mL (≈ 31.1 µM). Moreover, the inhibition at 72 h, 50 ug/ml in data set [3] was determined as 26.5%. Moreover, the IC50 in the data set with RAW264.7 is 94.3 µg/mL (≈ 235 µM).

`O=S(=O)(c1ccc(Br)s1)N1CCN(c2nc3ccccc3c3ccccc23)CC1` displayed an MIC99 in data set [1] of 3.13 µg/mL (≈ 6.41 µM). Besides, in data set [3], the inhibition at 72 h, 50 ug/ml came to 42.2%. Besides, in the data set with RAW264.7, the half-inhibitory concentration (IC50) amounted to 59.3 µg/mL (≈ 121 µM).

Turning to `CC(=O)c1ccc(S(=O)(=O)N2CCN(c3nc4ccccc4c4ccccc34)CC2)cc1`, the MIC99 in data set [1] was 25 µg/mL (≈ 56.1 µM).

For the molecule `O=C(c1ccccc1)N1CCN(c2nc3ccccc3c3ccccc23)CC1`, the selectivity ratio in data set [2] came out at 36.1. Also, in data set [1], the MIC99 was determined as 3.13 µg/mL (≈ 8.52 µM). The inhibition at 72 h, 50 ug/ml in data set [3] worked out at 22.2%. In addition, the IC50 with RAW264.7 came to 113 µg/mL (≈ 307 µM).

Turning to `O=C(c1cccc([N+](=O)[O-])c1)N1CCN(c2nc3ccccc3c3ccccc23)CC1`, in data set [2], the selectivity ratio was determined as 23.1. Moreover, the MIC99 in data set [1] turned out to be 3.13 µg/mL (≈ 7.59 µM). Moreover, in data set [3], the inhibition at 72 h, 50 ug/ml was found to be 34.6%. Besides, in the data set on RAW264.7, the IC50 came out at 72.2 µg/mL (≈ 175 µM).

On to `COc1ccc(S(=O)(=O)N2CCN(c3nc4ccccc4c4ccccc34)CC2)cc1`, for which the selectivity ratio in data set [2] turned out to be 15.1. In addition, in data set [1], the MIC99 came out at 6.25 µg/mL (≈ 14.4 µM). Moreover, the inhibition at 72 h, 50 ug/ml in data set [3] was determined as 26.5%. Further, the IC50 in the data set on RAW264.7 was 94.3 µg/mL (≈ 217 µM).

For `O=C(Cc1cccc2ccccc12)N1CCN(c2nc3ccccc3c3ccccc23)CC1`, the MIC99 in data set [1] is more than 50 µg/mL.

As for `O=C(CCc1c[nH]c2ccccc12)N1CCN(c2nc3ccccc3c3ccccc23)CC1`, the selectivity ratio in data set [2] was 11.5. Also, in data set [1], the MIC99 came out at 6.25 µg/mL (≈ 14.4 µM). The inhibition at 72 h, 50 ug/ml in data set [3] amounted to 34.6%. The IC50 with RAW264.7 is 72.2 µg/mL (≈ 166 µM).

Regarding `O=S(=O)(c1ccc(Cl)cc1)N1CCN(c2nc3ccccc3c3ccccc23)CC1`, the selectivity ratio in data set [2] was determined as 38.3. Besides, the MIC99 in data set [1] amounted to 3.13 µg/mL (≈ 7.15 µM). Further, in data set [3], the inhibition at 72 h, 50 ug/ml turned out to be 20.9%. In the data set on RAW264.7, the 50% inhibitory concentration (IC50) came out at 120 µg/mL (≈ 273 µM).

As for `Cc1cc(C)c(S(=O)(=O)N2CCN(c3nc4ccccc4c4ccccc34)CC2)c(C)c1`, the selectivity ratio in data set [2] was determined as 7.54. The MIC99 in data set [1] was determined as 12.5 µg/mL (≈ 28.1 µM). In data set [3], the inhibition at 72 h, 50 ug/ml came to 26.5%. Also, the IC50 in the data set on RAW264.7 was 94.3 µg/mL (≈ 212 µM).

Turning to `O=C(CCCc1c[nH]c2ccccc12)N1CCN(c2nc3ccccc3c3ccccc23)CC1`, the selectivity ratio in data set [2] is 47. Moreover, the MIC99 in data set [1] came to 1.56 µg/mL (≈ 3.48 µM). Moreover, the inhibition at 72 h, 50 ug/ml in data set [3] stood at 34.1%. Also, the IC50 in the data set on RAW264.7 turned out to be 73.3 µg/mL (≈ 163 µM).

As to `Nc1ccc(C(=O)N2CCN(c3nc4ccccc4c4ccccc34)CC2)cc1`, the MIC99 in data set [1] stood at 50 µg/mL (≈ 131 µM).

As for `Cc1ccc(S(=O)(=O)N2CCN(c3nc4ccccc4c4ccccc34)CC2)cc1`, the MIC99 in data set [1] is more than 50 µg/mL.

For the molecule `CC(C)(C)c1ccc(S(=O)(=O)N2CCN(c3nc4ccccc4c4ccccc34)CC2)cc1`, the selectivity ratio in data set [2] turned out to be 55.4. Also, the MIC99 in data set [1] turned out to be 1.56 µg/mL (≈ 3.39 µM). For the same molecule, in data set [3], the inhibition at 72 h, 50 ug/ml is 28.9%. For the same molecule, in the data set on RAW264.7, the IC50 came out at 86.4 µg/mL (≈ 188 µM).

With `O=C(c1ccncc1)N1CCN(c2nc3ccccc3c3ccccc23)CC1`, the selectivity ratio in data set [2] came to 57.4. Moreover, in data set [1], the MIC99 came to 1.56 µg/mL (≈ 4.23 µM). The inhibition at 72 h, 50 ug/ml in data set [3] amounted to 27.9%. Moreover, the IC50 in the data set on RAW264.7 stood at 89.6 µg/mL (≈ 243 µM).

Turning to `O=C(c1cccnc1)N1CCN(c2nc3ccccc3c3ccccc23)CC1`, the selectivity ratio in data set [2] worked out at 20.9. The molecule further displayed an MIC99 in data set [1] of 6.25 µg/mL (≈ 17 µM). In data set [3], the inhibition at 72 h, 50 ug/ml came to 19.2%. Moreover, the IC50 in the data set with RAW264.7 turned out to be 130 µg/mL (≈ 354 µM).

The molecule `NNC(=O)c1ccncc1` [ISONIAZID] came in with an MIC99 in data set [1] of 0.1 µg/mL (≈ 0.729 µM).

For `O=C(c1ccco1)N1CCN(c2nc3ccccc3c3ccccc23)CC1`, the MIC99 in data set [1] came to 25 µg/mL (≈ 69.9 µM).

As for `O=S(=O)(c1ccc(Br)cc1)N1CCN(c2nc3ccccc3c3ccccc23)CC1`, the selectivity ratio in data set [2] was determined as 28.4. Besides, the MIC99 in data set [1] amounted to 3.13 µg/mL (≈ 6.49 µM). Moreover, in data set [3], the inhibition at 72 h, 50 ug/ml amounted to 28.2%. Further, in the data set with RAW264.7, the IC50 was found to be 88.8 µg/mL (≈ 184 µM).

In data set [1], `CS(=O)(=O)N1CCN(c2nc3ccccc3c3ccccc23)CC1` had an MIC99 of 25 µg/mL (≈ 73.2 µM).
